Experimental data from PMC7495282 (British Journal of Clinical Pharmacology, 2020).
Where two headings read alike, the source gives them in different places. One block for each compound: values may come before it.

Legend:
[1] = system: breast cancer resistance protein; conditions: in vitro; cited from earlier work
[2] = format: in vivo, healthy Japanese subjects
Procedure, shortened: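 Healthy Japanese males, 20–45 y. Oral 5 mg, fasted, Day 1. CYP3A inducer 600 mg orally once daily before breakfast for 9 days from Day 8; Day 13 dose given fasted 2 h after inducer. Plasma taken predose to 96 h (1700 g, 10 min, 4 °C; stored ≤−20 °C). Parent and metabolites M1, M4, M11 by SPE–LC–MS/MS. Noncompartmental analysis; GLSM ratios, 90% CI.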

[3] = system: mineralocorticoid receptor (MR); conditions: in vitro, cited from earlier work
CYP3A4 = conditions: human liver microsomes and human CYP expression system; cited from earlier work
[4] = cited from earlier work
CYP3A5 = conditions: human liver microsomes and human CYP expression system; cited from earlier work
P‐glycoprotein (P‐gp) = conditions: in vitro; cited from earlier work
[5] = cited from earlier work; remark: listed apart in the source
[6] = Study 1: single-dose esaxerenone pharmacokinetics alone and with itraconazole; format: in vivo, healthy Japanese subjects
Procedure, shortened: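 Healthy Japanese males, 20–45 y, BMI 18.5–<25 kg m−2. Oral 2.5 mg tablet with 200 mL water, fasted (≥10 h before, 4 h after), on Day 1. CYP3A inhibitor 200 mg twice on Day 8, then once daily Days 9–16. Day 13 co-dose given fasted. Plasma sampled predose to 96 h, extracted by SPE, assayed by LC–MS/MS. Noncompartmental PK; GLSM ratios with 90% CI.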

[7] = Study 1 safety and tolerability; format: in vivo, healthy Japanese subjects; conditions: for Blood creatine phosphokinase increased, TEAE / Eosinophil count increased, TEAE / Rash, TEAE: n = 20
Procedure, shortened: (§1)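 Healthy Japanese males, 20–45 y. Safety was assessed from adverse events, laboratory tests, vital signs (BP, pulse rate, body temperature) and 12-lead ECG. Adverse events were coded by MedDRA/J (versions 19.0 and 19.1) System Organ Class and Preferred Term. Safety set was all consenting subjects given at least 1 dose of any study drug.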

[8] = Study 2 safety and tolerability; format: in vivo, healthy Japanese subjects
Procedure, shortened: as §1

[9] = esaxerenone 20 mg; ref unpublished data on file, Daiichi Sankyo Co., Ltd.; cited from earlier work
[10] = cited from earlier work; remark: listed apart in the source
human MR = conditions: read-out: half-maximal inhibitory concentration for the transcriptional activity of human MR; in vitro; cited from earlier work
[11] = in the presence of ketoconazole; cited from earlier work
[12] = (esaxerenone + rifampicin)/(esaxerenone alone), 5 mg
[13] = coadministration with rifampicin vs esaxerenone alone
[14] = esaxerenone 5 mg + rifampicin, n = 11
[15] = esaxerenone 5 mg single oral dose + rifampicin 600 mg once daily, n = 11
[16] = esaxerenone 5 mg single oral dose, alone, n = 11
[17] = esaxerenone 5 mg, alone, n = 11
[18] = (esaxerenone + itraconazole)/(esaxerenone alone), 2.5 mg
[19] = esaxerenone 2.5 mg + itraconazole, n = 20
[20] = esaxerenone 2.5 mg single oral dose + itraconazole 200 mg, n = 20
[21] = esaxerenone 2.5 mg single oral dose, alone, n = 20
[22] = esaxerenone 2.5 mg, alone, n = 20
[23] = Study 1, esaxerenone 2.5 mg + itraconazole
[24] = Study 1, esaxerenone 2.5 mg alone
[25] = Study 2, esaxerenone 5 mg + rifampicin, n = 11
[26] = Study 2, esaxerenone 5 mg alone, n = 12

AUCinf GLSM ratio (90% CI) [2, 12]: 0.312 (0.297, 0.328) | Cmax GLSM ratio (90% CI) [2, 12]: 0.659 (0.599, 0.724) | decrease in esaxerenone Cmax [2, 13]: 34.1% | fold reduction of esaxerenone AUCinf [2, 13]: approximately 0.3 fold | AUCinf, GLSM [2, 14]: 350 ng·h/mL | Cmax, GLSM [2, 14]: 47.2 ng/mL | AUCinf, arithmetic mean (SD) [2, 15]: 351 (24.8) ng h mL^−1 | CL/F, arithmetic mean (SD) [2, 15]: 14.3 (1.01) L h^−1 | Cmax, arithmetic mean (SD) [2, 15]: 47.6 (6.22) ng mL^−1 | t1/2, arithmetic mean (SD) [2, 15]: 8.63 (1.67) h | tmax, median (range) [2, 15]: 2.50 (1.00–4.00) h | AUCinf, arithmetic mean (SD) [2, 16]: 1130 (150) ng h mL^−1 | CL/F, arithmetic mean (SD) [2, 16]: 4.50 (0.634) L h^−1 | t1/2, arithmetic mean (SD) [2, 16]: 16.6 (2.38) h | tmax, median (range) [2, 16]: 2.50 (1.50–3.50) h | Cmax, arithmetic mean (SD) ([2]; esaxerenone 5 mg single oral dose, alone, n = 11, plasma): 72.4 (10.1) ng mL^−1 | AUCinf, GLSM [2, 17]: 1121 ng·h/mL | Cmax, GLSM [2, 17]: 71.7 ng/mL | AUCinf GLSM ratio (90% CI) [6, 18]: 1.53 (1.45, 1.62) | Cmax GLSM ratio (90% CI) [6, 18]: 1.13 (1.05, 1.20) | AUCinf GLSM ratio (90% CI) ([6]; (esaxerenone + itraconazole)/(esaxerenone alone), 2.5 mg, listed as esaxerenone): 1.53 (1.45–1.62) | increase in esaxerenone Cmax ([6]; coadministration of itraconazole vs esaxerenone alone): 12.6% | AUCinf, GLSM [6, 19]: 976 ng·h/mL | Cmax, GLSM [6, 19]: 41.0 ng/mL | AUCinf, arithmetic mean (SD) [6, 20]: 996 (219) ng h mL^−1 | CL/F, arithmetic mean (SD) [6, 20]: 2.61 (0.477) L h^−1 | Cmax, arithmetic mean (SD) [6, 20]: 41.7 (8.46) ng mL^−1 | t1/2, arithmetic mean (SD) [6, 20]: 25.9 (4.21) h | tmax, median (range) [6, 20]: 2.00 (1.00–4.00) h | AUCinf, arithmetic mean (SD) [6, 21]: 648 (121) ng h mL^−1 | CL/F, arithmetic mean (SD) [6, 21]: 3.98 (0.696) L h^−1 | t1/2, arithmetic mean (SD) [6, 21]: 20.7 (3.96) h | tmax, median (range) [6, 21]: 2.25 (1.50–4.00) h | Cmax, arithmetic mean (SD) ([6]; esaxerenone 2.5 mg single oral dose, alone, n = 20, plasma): 36.7 (5.36) ng mL^−1 | AUCinf, GLSM [6, 22]: 637 ng·h/mL | Cmax, GLSM [6, 22]: 36.4 ng/mL
Structure (SMILES): Cc1c(C(=O)Nc2ccc(S(C)(=O)=O)cc2)cn(CCO)c1-c1ccccc1C(F)(F)F [Esaxerenone]
substrate of breast cancer resistance protein [1]: substrate | MR affinity relative to eplerenone ([3]; fold greater than eplerenone): 4 fold | MR affinity relative to spironolactone ([3]; fold greater than spironolactone): 76 fold | involvement of CYP3A4 in oxidative metabolism (CYP3A4): involved in the oxidative metabolism | absolute bioavailability [4]: approximately 90% | involvement of CYP3A5 in oxidative metabolism (CYP3A5): involved in the oxidative metabolism | substrate of P-glycoprotein (P‐glycoprotein (P‐gp)): substrate | tolerability ([5]; both dosages (2.5 and 5 mg d^−1)): well tolerated | clinical efficacy vs eplerenone 50 mg d^−1 ([5]; esaxerenone 2.5 mg d^−1, essential hypertension): noninferior | clinical efficacy of 5 mg d^−1 dosage vs 2.5 mg d^−1 dosage ([5]; essential hypertension): superior | serious AEs ([7]; Study 1): No serious AEs | Blood creatine phosphokinase increased, TEAE [7, 23]: 0 number of subjects (%) | Eosinophil count increased, TEAE [7, 23]: 0 number of subjects (%) | Rash, TEAE [7, 23]: 0 number of subjects (%) | Blood creatine phosphokinase increased, TEAE [7, 24]: 1 (5.0) number of subjects (%) | Eosinophil count increased, TEAE [7, 24]: 0 number of subjects (%) | Rash, TEAE [7, 24]: 0 number of subjects (%) | subjects reporting TEAEs ([7]; Study 1, whole study): 1 subject | safety and tolerability (in words) ([7]; administered concomitantly with itraconazole): safe and well tolerated | serious AEs ([8]; Study 2): No serious AEs | Blood creatine phosphokinase increased, TEAE [8, 25]: 0 number of subjects (%) | Eosinophil count increased, TEAE [8, 25]: 1 (9.1) number of subjects (%) | Rash, TEAE [8, 25]: 0 number of subjects (%) | Blood creatine phosphokinase increased, TEAE [8, 26]: 0 number of subjects (%) | Eosinophil count increased, TEAE [8, 26]: 0 number of subjects (%) | Rash, TEAE [8, 26]: 1 (8.3) number of subjects (%) | subjects reporting TEAEs ([8]; Study 2, whole study): 2 subjects | safety and tolerability (in words) ([8]; administered concomitantly with rifampicin): safe and well tolerated | mean plasma concentrations, Japanese vs Caucasian subjects [9]: similar | proportion of unchanged drug excreted in faeces ([10]; 14C-labelled esaxerenone): 18.7% | proportion of unchanged drug excreted in urine ([10]; 14C-labelled esaxerenone): 1.6% | overall excretion rate of oxidised metabolites ([10]; metabolite profiles in faeces and urine): about 30 % of the total dose

Structure (SMILES): COC(=O)[C@@H]1CC2=CC(=O)CC[C@]2(C)[C@@]23O[C@@H]2C[C@@]2(C)[C@@H](CC[C@@]24CCC(=O)O4)[C@H]13 [eplerenone]
IC50 (human MR): 970 nM | increase in eplerenone exposure [11]: 5 fold
